Data: ChEMBL document CHEMBL1153585, “Evaluation of in vivo wound-healing potential of 2-[4-(2,4-dimethoxy-benzoyl)-phenoxy]-1-[4-(3-piperidin-4-yl-propyl)-piperidin-1-yl]-ethanone derivatives” (2009)
Calls of active or inactive are those of the source. The rule behind the calls is not given here.

Key:
Rattus norvegicus [1] = assay: Wound healing activity in po dosed Swiss albino rat incision wound model assessed as skin breaking strength after 10 days; type: functional
Rattus norvegicus [2] = assay: Wound healing activity in po dosed Swiss albino rat dead space wound model assessed as granuloma epithelialization and collagenation; type: functional, organism-based
Rattus norvegicus [3] = assay: Wound healing activity in po dosed Swiss albino rat incision wound model assessed as increase in wet weight of granulation tissue after 24 hrs; type: functional, organism-based
Rattus norvegicus [4] = assay: Wound healing activity in po dosed Swiss albino rat dead space wound model assessed as skin breaking strength after 10 days; type: functional
Outline: (§1)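 Oral dosing by feeding tube of a 4 mg/mL suspension in 1% (w/v) Tween-80, prepared fresh. Ten groups of four animals: untreated control, a 0.2% (w/w) nitrofurazone ointment reference, and eight test groups. Granulation tissue was weighed wet and dry, and its breaking strength was measured. Values are mean ± SE of 4 animals, analysed by one-way ANOVA with Tukey's test against control.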

Rattus norvegicus [5] = assay: Wound healing activity in po dosed Swiss albino rat dead space wound model assessed as dry weight of granulation tissue per 100 gm after 24 hrs; type: functional; outline: as §1
Rattus norvegicus [6] = assay: Wound healing activity in po dosed Swiss albino rat dead space wound model assessed as wet weight of granulation tissue per 100 gm after 24 hrs; type: functional; outline: as §1
Rattus norvegicus [7] = assay: Wound healing activity in po dosed Swiss albino rat incision wound model assessed as increase in dry weight of granulation tissue after 24 hrs; type: functional, organism-based

Compound | Activity (Rattus norvegicus [1]) | Activity (Rattus norvegicus [2]) | Activity (Rattus norvegicus [3]) | Activity (Rattus norvegicus [4]) | Activity (Rattus norvegicus [5]) | Activity (Rattus norvegicus [6]) | Activity (Rattus norvegicus [7])
NC(=O)N/N=C/c1ccc([N+](=O)[O-])o1 [NITROFURAZONE] | 875 g | – | – | – | – | – | –
COc1ccc(C(=O)c2ccc(OCC(=O)N3CCC(CCCC4CCN(C(=S)Nc5ccccc5Cl)CC4)CC3)cc2)c(OC)c1 | 748.38 g | Active | Active | 623.25 g | 26.04 mg | 134.79 mg | Active
COc1ccc(C(=O)c2ccc(OCC(=O)N3CCC(CCCC4CCN(C(=O)Nc5ccc(F)cc5)CC4)CC3)cc2)c(OC)c1 | 552.06 g | – | – | 451.6 g | 17.8 mg | 91.31 mg | –
COc1ccc(C(=O)c2ccc(OCC(=O)N3CCC(CCCC4CCN(C(=S)Nc5ccc(F)cc5)CC4)CC3)cc2)c(OC)c1 | 760.88 g | Active | Active | 645.69 g | 26.27 mg | 122.94 mg | Active
COc1ccc(C(=O)c2ccc(OCC(=O)N3CCC(CCCC4CCN(C(=O)Nc5ccccc5Cl)CC4)CC3)cc2)c(OC)c1 | 605.49 g | Active | – | 541.82 g | 21.01 mg | 104.85 mg | –
COc1ccc(NC(=S)N2CCC(CCCC3CCN(C(=O)COc4ccc(C(=O)c5ccc(OC)cc5OC)cc4)CC3)CC2)cc1 | 675 g | – | – | 355.42 g | 12.36 mg | 80.54 mg | –
COc1ccc(C(=O)c2ccc(OCC(=O)N3CCC(CCCC4CCN(C(=S)Nc5ccc(Cl)cc5Cl)CC4)CC3)cc2)c(OC)c1 | 612.5 g | – | – | 619.15 g | 21.02 mg | 88.02 mg | –
COc1ccc(NC(=O)N2CCC(CCCC3CCN(C(=O)COc4ccc(C(=O)c5ccc(OC)cc5OC)cc4)CC3)CC2)cc1 | 503.89 g | – | – | 414.19 g | 21.59 mg | 112.48 mg | –
COc1ccc(C(=O)c2ccc(OCC(=O)N3CCC(CCCC4CCN(C(=O)Nc5ccc(Cl)cc5Cl)CC4)CC3)cc2)c(OC)c1 | 445.12 g | – | – | 361.6 g | 17.81 mg | 79 mg | –
